# Measurements from different studies.
# Lines come from different studies, so protocols differ.
Structure (SMILES),assay,setting,chromatographic logD
CCn1cnnc1C1CCN(C(=O)c2cn3ccc(C)cc3n2)CC1,,pH 7.4,1.2
C[C@H](C(=O)N1Cc2c(-c3ccc(C(=O)N4CCCc5ccccc54)cc3)cnn2C[C@H]1C)c1ccccc1,HPLC,pH 7.4,5.2
COc1ccc(-c2nc(C(=O)Nc3cccc(-c4nnc5n4CCCCC5)c3)cs2)cc1OC,,pH 7.4,4.8
CCOC(=O)C1=C(C)N/C(=C/c2cc(C)n(-c3ccc(CN(C)C)cc3)c2C)C1=O,HPLC,pH 7.4,2.1
"CO[C@@H](C(=O)N1Cc2c(-c3ccc(C(=O)N4CCCc5ccccc54)cc3)cnn2C[C@H]1C(C)C)c1cnn(C)c1 (single isomer, unassigned)",HPLC,pH 7.4,4.1
CC1=C(C(=O)O)C(=O)/C(=C\c2cc(C)n(-c3ccccc3C(F)(F)F)c2C)N1,HPLC,pH 7.4,3.2
Cc1n[nH]c(CC(=O)N2Cc3c(-c4ccc(C(=O)N5CCCc6ccccc65)cc4)cnn3C[C@H]2C)n1,HPLC,pH 7.4,2.7
CCOC(=O)C1=C(C)N/C(=C/c2cc(C)n(-c3ccc(S(=O)(=O)C(F)(F)F)cc3)c2C)C1=O,HPLC,pH 7.4,3.4
CC1=C(C#N)[C@@H](c2ccc(C#N)cc2C(F)(F)F)NC(=O)N1c1cccc(C(F)(F)F)c1,HPLC,pH 7.5,3.2
CCOC(=O)C1=C(C)N/C(=C/c2cc(C)n(-c3ccc(CN4CCOCC4)cc3)c2C)C1=O,HPLC,pH 7.4,2.5
CC(C)[C@@H]1Cn2ncc(-c3ccc(C(=O)N4CCCc5ccccc54)cc3)c2CN1C(=O)Cc1ccccc1,HPLC,pH 7.4,5.3
CCn1c(-c2nc3cc(C(=O)N4CCC[C@@H](N)C4)cc(OC)c3n2C)cc2cccnc21,HPLC,pH 7.4,2.4
O=C(Nc1ccnc(C(F)(F)F)c1)Nc1cccc2c1OC(F)(F)O2,HPLC,pH 7.4,3.6
CCOC(=O)C1=C(C)N/C(=C/c2cc(C)n(-c3ccc(SC(F)(F)F)cc3)c2C)C1=O,HPLC,pH 7.4,3.8
CC(C)(C)C1=CC(=NNc2ccc([N+](=O)[O-])cc2[N+](=O)[O-])C=C(C(C)(C)C)C1=O,HPLC,pH 7.4,> 5.3
COc1cc(Cl)c(C(=O)N[C@@H](CN[C@H]2CC[C@@H](N)CC2)Cc2ccc(C#N)cc2)cc1-c1ccc(CN[C@H](C)c2ccc(C)cc2)o1,HPLC,pH 7.5,2.9
Nc1cccc2c1CN(C1CCC(=O)NC1=O)C2=O (stereo not drawn),HPLC,pH 7.4,-0.4
CCOC(=O)C1=C(C)N/C(=C/c2cc(CC)n(-c3ccccc3C(F)(F)F)c2CC)C1=O,HPLC,pH 7.4,3.6
CC1=C(C#N)[C@@H](c2ccc(C#N)cc2S(C)(=O)=O)N(C)C(=O)N1c1cccc(C(F)(F)F)c1,HPLC,pH 7.5,3
CCOC(=O)C1=C(C)N/C(=C/c2ccn(-c3ccccc3C(F)(F)F)c2)C1=O,HPLC,pH 7.4,3
CCc1nnc(NC(=O)c2nc(-c3ccc(Cl)cc3)n3c2CCCCC3)s1,,pH 7.4,6.8
